Laboratory results as given in ChEMBL document CHEMBL1140497, “The molecular pruning of a phosphoramidate peptidomimetic inhibitor of prostate-specific membrane antigen” (Bioorg Med Chem, 2007).

Test system: prostate-specific antigen
Experiment: Half life at pH 6.8 in presence of prostate-specific antigen
Type: ADME
Settings: prostate-specific antigen (enzyme incubation)

Work on O=C([O-])CC[C@H](NP(=O)([O-])OC[C@H](NC(=O)c1ccccc1)C(=O)[O-])C(=O)[O-].[K+].[K+].[K+].[K+] yielded a half-life of 6.8 h.

Molecular target: Glutamate carboxypeptidase 2 (Homo sapiens, UniProt Q04609)
Sequence (Q04609 whole entry): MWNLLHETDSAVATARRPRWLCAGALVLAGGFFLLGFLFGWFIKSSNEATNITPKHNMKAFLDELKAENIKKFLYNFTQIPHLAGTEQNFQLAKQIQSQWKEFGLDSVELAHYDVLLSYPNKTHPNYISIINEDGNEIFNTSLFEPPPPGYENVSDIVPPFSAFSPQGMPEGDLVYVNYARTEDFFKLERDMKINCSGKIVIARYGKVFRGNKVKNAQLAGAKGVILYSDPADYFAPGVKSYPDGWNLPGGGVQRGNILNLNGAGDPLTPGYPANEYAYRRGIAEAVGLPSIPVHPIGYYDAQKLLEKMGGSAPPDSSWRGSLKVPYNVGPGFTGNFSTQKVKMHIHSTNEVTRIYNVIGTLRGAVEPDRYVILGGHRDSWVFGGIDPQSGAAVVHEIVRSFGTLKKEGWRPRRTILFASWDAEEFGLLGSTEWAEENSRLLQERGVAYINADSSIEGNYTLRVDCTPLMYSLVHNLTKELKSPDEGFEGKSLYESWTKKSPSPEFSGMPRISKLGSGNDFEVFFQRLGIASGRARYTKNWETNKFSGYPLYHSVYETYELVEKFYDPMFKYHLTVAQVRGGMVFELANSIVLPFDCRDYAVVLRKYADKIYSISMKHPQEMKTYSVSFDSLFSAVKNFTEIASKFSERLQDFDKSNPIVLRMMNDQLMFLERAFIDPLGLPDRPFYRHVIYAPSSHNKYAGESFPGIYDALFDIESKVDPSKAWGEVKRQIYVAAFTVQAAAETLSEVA
Experiment: Inhibition of PSMA
Settings: not given
Summary of the method: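 Purified PSMA in 50 mM Tris pH 7.4, diluted to give 15–20% substrate conversion without inhibitor. Substrate PAB-Glu-γ-Glu at 10 μM final. Five serial inhibitor dilutions spanning 10–90% inhibition. 15 min at 37 °C with shaking. Stopped with methanolic TFA, buffered with K2HPO4, centrifuged. Supernatant quantified by HPLC; IC50 calculated.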

First: O=C(O)CC[C@H](NP(=O)(O)O)C(=O)O [listing 1 of 2 here]
Second: O=C(O)CC[C@H](OP(=O)(O)O)C(=O)O
The IC50 of the first is 6.5-fold lower: 0.0023 µM for the first, 0.015 µM for the second. The first is the more potent here.

Compared with CN(C(=O)c1ccccc1)[C@@H](COP(=O)(O)N[C@@H](CCC(=O)O)C(=O)O)C(=O)O, O=C(O)CC[C@H](NP(=O)(O)OC[C@@H](NC(=O)c1ccccc1)C(=O)O)C(=O)O is 13-fold higher in IC50: 0.055 µM for the first, 0.7 µM for the second. The first is the more potent here.

Compared with CN(CCOP(=O)(O)N[C@@H](CCC(=O)O)C(=O)O)C(=O)c1ccccc1, O=C(O)CC[C@H](NP(=O)(O)OCCNC(=O)c1ccccc1)C(=O)O is 6.4-fold higher in IC50: 0.28 µM for the first, 1.8 µM for the second.

First: O=C([O-])CC[C@H](NP(=O)([O-])OC[C@H](NC(=O)c1ccccc1)C(=O)[O-])C(=O)[O-].[K+].[K+].[K+].[K+]
Second: O=C(O)CC[C@H](NP(=O)(O)OCC(CCc1ccccc1)C(=O)O)C(=O)O (stereo partly specified)
The IC50 of the first is 23-fold lower: 0.035 µM for the first, 0.79 µM for the second.

Going from O=C(O)CC[C@H](NP(=O)(O)O)C(=O)O [listing 2 of 2 here] to O=C(O)CC[C@H](NP(=O)(O)OCCCCc1ccccc1)C(=O)O, the IC50 rises from 0.00086 µM to 0.18 µM (210-fold). The first is the more potent here.
